# In the library only some 3.7% were active in any assay of this set; here they are far more common.
# KCC2 mod: KCC2 cotransporter modulators, thallium flux, primary screen, cell-based, HEK293 KCC2, FluoZin-2 fluorescence, MLSMR. B-score of Tl+ flux slope (higher = more flux/activation; lower = inhibition) at 10 µM. AID 1456, 2008. 2.2% of 190,000 active. Solute carrier family 12 member 5 (Homo sapiens), Q9H2X9. KCC2 cells, thallium flux FluoZin-2 fluorescence;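 active = thallium flux slope and its plate-corrected score both differing from the plate sample mean at a set confidence after two filtering rounds, in either direction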;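 also: slope of fluorescence scaled to starting intensity during 10 to 20 s after thallium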
# MT stabilize HCS: microtubule stabilizers in HeLa cells, primary screen, imaging, high-content imaging; HeLa tubulin immunostaining HCS, 24 h; share of cells brighter than vehicle mean+2SD; % tubulin-high responders, % at 10 µM; 0.83% of 200,000 active;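 active = plate Z-score above 3 for both tubulin-high and condensed-nucleus cell shares, with cell loss under 80%, at 10 µM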;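 also: anti alpha tubulin signal scored within the nucleus-defined area of each cell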
# DTT redox prof: compounds producing H2O2 with reducing agent – biochemical, NIH compound library profiling, artefact control for MLSCN library redox annotation, primary screen; DTT-dependent redox cycling H2O2, phenol red/HRP absorbance; 100% = 100 µM peroxide control, 0% = buffer; 0.03% of 200,000 active; activation, % at 10 µM;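 active = activation of at least 50% relative to the plate's high and low controls in the primary single-dose screen; inactive = activation below 50%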;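 also: compound incubated with DTT at 0.8 mM final as the reducing agent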
# bCat nuc transl: modulators of beta-catenin nuclear translocation, primary screen, imaging, HeLa cells, immunofluorescence, high-content; nuclear translocation activity, % at 5 µM; 0.3% of 190,000 active;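 active = nuclear translocation activity above 50% at 5 µM, with a well cell count of 50 or more; inconclusive = wells under 50 cells across six images, flagged as toxic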;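 also: per-cell ratio of nuclear to cytoplasmic median beta-catenin stain intensity; plate controls were DMSO negative control for no effect and GSK-3 inhibitor IX positive control for full effect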
#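 Assay system: human HeLa cells, native beta-catenin; doses: 5 µM primary, 0.02–20 µM confirmation; incubation: compound treatment 24 h, 37°C, 5% CO2; technique: fluorescence imaging of beta-catenin antibody stain plus DAPI; measure: % activation, nuclear-to-cytoplasmic median beta-catenin signal ratio per cell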
# ROMK primary: ROMK potassium channel modulators, primary screen, cell-based, thallium flux, MLSMR library. B-score at 10 µM. ATP-sensitive inward rectifier potassium channel 1 (Homo sapiens), P48048. Tet-inducible ROMK, thallium flux fluorescence; actives lie on both sides. 2% of 130,000 active;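 active = signal ratio slope over the read window, or its plate-corrected B-score, at least 3 SD from the plate mean, either direction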;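 also: B-score of the F/F0 ratio slope over 7 to 12 s after thallium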
# KCC2 sec1: KCC2 modulators in sodium-free buffer, confirmation, cell-based, HEK293 KCC2, thallium flux, secondary assay | shares compounds with KCC2 mod | FluoZin2 fluorescence; stronger effect = higher value | normalised thallium flux (F/F0 slope) at 10 µM | 15% of 3,700 active;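 active = thallium flux slope above the same plate's solvent-only control mean plus 3 SD; inconclusive = the two replicate wells disagree; inactive = no significant difference from solvent-only control wells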
# KCC2 bumet counter: thallium flux persisting under bumetanide in KCC2 cells, confirmation, counter-screen for KCC2 modulator project, cell-based, HEK293 KCC2, FluoZin2, secondary assay 3; shares compounds with KCC2 mod; AID 1714, 2009; HEK293-KCC2 + bumetanide/ouabain; stronger effect = higher value; normalized thallium flux at 10 µM; 49% of 3,700 active;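 active = thallium entry rate above the same plate's blocked-transporter control wells by more than 3 SD; inconclusive = the two repeat wells disagree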;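 also: raw slope of fluorescence over initial fluorescence between 10 and 20 s after thallium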
# KCC2 secondary2: KCC2 modulators without ouabain present, confirmation, cell-based, HEK293 KCC2, thallium flux, FluoZin2, secondary assay 2 | shares compounds with KCC2 mod | 23% of 3,700 active | normalized thallium flux at 10 µM | thallium flux FluoZin2 fluorescence; actives lie on both sides; F/F0 rise rate, 10–20 s post-thallium | AID 1715, 2009;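 active = thallium flux slope more than 3 SD above or below the plate's solvent-only control mean, mostly below; inconclusive = the two repeat wells disagreed; inactive = no significant shift from solvent-only controls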;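 also: raw slope with 0.1% DMSO as baseline and bumetanide as block control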
# HEK counter1: thallium flux modulation in parental HEK cells, confirmation, counter-screen for KCC2 modulator project, cell-based, counterscreen 1. shares compounds with KCC2 mod. HEK293 parental cells, thallium flux FluoZin2, ouabain; baseline-ratio fluorescence slope, 10–20 s after thallium. thallium flux rate (normalised fluorescence) at 10 µM. 46% of 3,700 active;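 active = thallium flux rate significantly above the same plate's solvent-only control wells, beyond their mean plus 3 SD; inconclusive = the two replicate wells gave conflicting results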
# KCC2 retest ouab: KCC2 inhibitors and activators, ouabain retest, confirmation, HEK-KCC2 cells; shares compounds with KCC2 mod; HEK293-KCC2, thallium flux FluoZin2 fluorescence; bidirectional: low = inhibitor, high = activator; raw Tl+ flux slope (below DMSO = inhibition, above = activation) at 10 µM; 48% of 3,700 active; AID 1717, 2009;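 active = thallium flux slope beyond 3 SD from same-plate DMSO control mean in most replicates, usually higher, sometimes lower; inconclusive = repeat tests gave conflicting results; inactive = no significant difference from controls in most replicates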;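 also: slope of initial-normalized fluorescence between seconds 10 and 20 after thallium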
# HEK counter2: native HEK Tl+ uptake effects, second counter-screen – HEK cells, counterscreen 2, counter-screen for KCC2 modulator project, confirmation; shares compounds with KCC2 mod; HEK293 parental, thallium flux FluoZin-2 fluorescence slope; thallium flux slope at 10 µM; 33% of 3,700 active;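 active = thallium flux slope above the same plate's solvent-control mean plus 3 SD in both duplicate wells; inconclusive = duplicate wells that disagreed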;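 also: run without ouabain in cells lacking the KCC2 cotransporter; slope of fluorescence scaled to its starting value between 10 and 20 s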
# * hit, by the source's call; ? = inconclusive; . = not tested or not shown.
SMILES,KCC2 mod,MT stabilize HCS,DTT redox prof,bCat nuc transl,ROMK primary,KCC2 sec1,KCC2 bumet counter,KCC2 secondary2,HEK counter1,KCC2 retest ouab,HEK counter2
O=C(N/N=C/c1ccc(OCc2ccccc2)cc1)c1cc[n+](Cc2ccccc2)cc1,-3.45*,7.5,0.3,-0.2,-2.01,0.00583,?,0.0241*,0.00787,?,0.0117
O=C(Nc1nnc(C2=COCCO2)o1)c1ccc(S(=O)(=O)N2CCCCC2)cc1,-0.119,4.9,-0.3,-1.0,-0.504,.,.,.,.,.,.
CC1Cc2ccccc2N1C(=S)NC(=O)c1ccco1 (configuration not stated),26.4*,2.9,0.3,-1.4,0.573,0.0116*,0.0563*,0.0424*,0.0386*,0.0485*,0.0293*
O=C(Cc1ccc(Cl)cc1)NNC(=S)NC(=O)c1cccs1,29.2*,.,.,-0.6,.,0.00837,0.0454*,0.0369*,0.0336*,0.0372*,0.0272*
CS/C(=C\[N+](=O)[O-])Nc1ccc(OC(F)(F)F)cc1,-4.2*,3.3,-0.3,-0.9,-0.346,0.00764,?,0.0255*,?,0.0138*,0.0118
CCn1nc(CC(=O)O)c2ccccc2c1=O,0.444,1.1,-0.6,-1.0,0.00445,.,.,.,.,.,.
O=C1CC(C(=O)O)S/C(=N\N=C\c2ccc(Br)cc2)N1 (configuration not stated),-0.876,.,.,-4.0,-0.258,.,.,.,.,.,.
C=CCn1c(SCC#N)nc2sc(CC)cc2c1=O,-0.83,1.9,-0.1,0.3,.,.,.,.,.,.,.
O=C(Cn1nnc(-c2ccccc2-n2cnnn2)n1)NCc1ccccc1,-3.98*,2.5,0.3,-8.3,.,0.00823,0.00458,?,0.00805,0.0186,0.0115
CC1(C)CC(n2c(=S)[nH]c3ccccc3c2=O)CCO1 (configuration not stated),14.2*,3.1,-0.3,-1.1,.,0.0118,0.0353*,0.0316,0.0222*,0.0308*,?
COCCNC(=S)N/N=C(\C)c1cccc(C(F)(F)F)c1,5.79*,3.5,0.2,-2.4,-0.24,0.0166,0.02*,0.0302,0.0124*,0.0186,0.0149*
Cc1ccc(OCC(=O)NC(=S)Nc2ccc(Br)cn2)cc1,31.4*,.,.,0.2,.,0.0131*,0.0318*,0.0321,0.0582*,0.0374*,0.0217*
S=C1NCCNC(=S)NCCOCCOCCOCCN1,1.08,3.2,-0.4,-1.7,-0.178,.,.,.,.,.,.
CCOC(=O)Nc1cc(NC(=O)OCC)c(C)nc1C,-0.727,.,.,-1.4,.,.,.,.,.,.,.
CCOC(=O)CSc1nc2c(sc3ccccc32)c(=O)n1CCCN1CCOCC1,-1.23,3.3,7.7,-0.5,-0.631,.,.,.,.,.,.
O=C(/C=C/c1ccco1)Nc1ccccc1N1CCCC1,0.618,3.4,-1.1,4.0,0.674,.,.,.,.,.,.
CCC(Cc1ccccc1)NC(=O)CN(C)S(=O)(=O)c1ccc2c(c1)c(=O)n(C)c(=O)n2C (configuration not stated),.,10.6,-1.2,.,.,0.00676,0.00504,0.0238*,0.00822,?,0.0117
O=C(CCCN1C(=O)/C(=C/c2ccccc2Cl)SC1=S)NNC(=O)c1cccnc1,-4.91*,.,.,0.7,.,0.00901,0.00502,0.031,0.00692,0.0165*,0.0106
COCCCNC(=O)C(C#N)c1nc2ccccc2nc1N1CCCC1 (configuration not stated),-1.14,4.3,-0.7,.,.,?,-0.000272*,0.0193*,0.00528*,0.0125*,?
CCC1CCCCN1C(=O)COc1ccc(F)cc1 (configuration not stated),0.0242,1.6,0.1,-1.1,-0.967,.,.,.,.,.,.
[O-][n+]1cccc2c(Br)cc(Br)c(O)c21,29.3*,2.0,-1.3,0.4,-0.314,0.00707,0.0726*,0.0473*,0.0466*,0.0635*,0.0343*
Cc1cccc(OCc2nnc(SCC(=O)c3cccs3)n2C)c1C,-4.46*,1.6,3.5,-4.3,.,0.0068,0.00418,0.0236*,0.00747,0.0163*,0.00963
Cc1c(-n2c(SCC(N)=O)nc3ccccc3c2=O)c(=O)n(-c2ccccc2)n1C,1.24,2.8,-2.0,-1.5,0.41,.,.,.,.,.,.
NC(=O)C(=CNc1nc(-c2ccc(Cl)c(Cl)c2)cs1)C(N)=O,1.46,.,.,-0.9,.,.,.,.,.,.,.
CCCN(CCC)S(=O)(=O)c1ccc(C(=O)Nc2nnc(-c3cc(OC)cc(OC)c3)o2)cc1,10.4*,5.3,-0.2,.,.,0.00899,0.0205*,0.0362,?,0.0287*,0.0128
COC(=O)c1cc(Sc2c(Cl)cccc2Cl)ccn1,-3.38,5.1,-0.2,0.8,-0.516,.,.,.,.,.,.
C=CCN1C(=O)C(C)(C)N(C(C)=O)c2ccccc21,0.0091,2.7,0.3,-1.6,1.4,.,.,.,.,.,.
COc1cc(C(=O)Nc2sc3c(c2C#N)CCN(C(C)=O)C3)cc(OC)c1OC,.,6.1,-0.7,-2.3,.,.,.,.,.,.,.
O=C(N/N=C/c1ccc(Br)s1)c1c[nH]c2ccccc12,-1.45,1.3,0.1,-1.8,-0.792,.,.,.,.,.,.
